Assay results reported in PMC10879835 (Saudi Journal of Biological Sciences, 2024).
Values belong to the compound of their own block, whether it stands above or below them.

Tests used:
[1] = Solubility of MG in solid lipids and surfactants; format: physicochemical; conditions: in Labrafil M 2130 CS
Summary of the method: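 1 g of each solid lipid was held in a vial on a magnetic stirrer above its melting point. Test compound was added in increments until saturation, and the amount dissolved was recorded. Samples were filtered through a 0.45 membrane to remove undissolved solid.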

α-amylase = experiment: α-Amylase inhibitory assay; format: biochemical; conditions: at 100 µg/mL
Summary of the method: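 DNS method. Test compound at 25, 50, 100 and 200 µg/ml, or acarbose at 100 µg/ml as reference, was preincubated 30 min with α-amylase diluted in 20 mM sodium phosphate buffer pH 6.9. 1% w/w starch was then added and the mix held 15 min at 37 ± 0.5 °C. The reaction was stopped with DNS reagent and heated 5 min in boiling water, then read at 540 nm. % inhibition was calculated against a no-sample control and a no-enzyme blank.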

α-glucosidase = experiment: α-Glucosidase inhibitory assay; format: biochemical
Summary of the method: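 Test sample was preincubated 15 min at 37 °C with α-glucosidase solution (1 U/mL in 0.1 M potassium phosphate buffer, pH 6.8). 5 mM p-nitrophenyl-α-D-glucopyranoside solution was added, with a further 15 min incubation. The reaction was stopped with 0.2 M sodium carbonate and read at 405 nm. Acarbose was the positive control. % inhibition came from control and blank absorbances.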

Anti-oxidant DPPH assay = conditions: 30 mins, absorbance at 515 nm
Summary of the method: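 Lipid-nanoparticle and solution formulations of the test compound were made as 1 mg/ml stocks in methanol and diluted to 1–50 ug/ml. Ascorbic acid was the control. Each dilution was mixed 1:1 by volume with 200 μM DPPH. Absorbance at 515 nm was read after 30 min against a methanol blank. % inhibition was taken […], and IC50 came from regression of mean % inhibition on log concentration.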

- MG solubility in solid lipid [1]: 77.63 ± 5.78 mg/g
Compound: O=c1c2cc(O)c(O)cc2oc2cc(O)c([C@@H]3O[C@H](CO)[C@@H](O)[C@H](O)[C@H]3O)c(O)c12 [Mangiferin]

- α-amylase inhibitory effect (α-amylase): 78.01 ± 7.45%
- α-glucosidase inhibition (α-glucosidase): 63.43 ± 4.02%
Compound: C[C@H]1O[C@H](O[C@H]2[C@H](O)[C@@H](O)[C@@H](O[C@H]3[C@H](O)[C@@H](O)C(O)O[C@@H]3CO)O[C@@H]2CO)[C@H](O)[C@@H](O)[C@@H]1N[C@H]1C=C(CO)[C@@H](O)[C@H](O)[C@H]1O (stereo partly shown) [Acarbose]

- DPPH IC50 (Anti-oxidant DPPH assay): 23.33 µg/mL
Compound: O=C1O[C@H]([C@@H](O)CO)C(O)=C1O [AA, ascorbic acid]
